Data from ChEMBL document CHEMBL1128383, “Potent, orally active, competitive N-methyl-D-aspartate (NMDA) receptor antagonists are substrates for a neutral amino acid uptake system in Chinese hamster ovary cells” (J Med Chem, 1995).
pIC50: −log10 of the molar value. Blank lines part the entries; values can stand above or below the compound they belong to.

Key:
[1] = biological target: T1, Glutamate NMDA receptor (Rattus norvegicus) (UniProt P35439+Q00959+Q00960+Q00961+Q62645+Q8VHN2+Q9R1M7); experiment: (§1) Inhibition of receptor binding affinity in rat brain synaptosomal membrane was determined by [3H]-CGP- 39653 as radioligand; type: cell membranes; conditions: concentration not given here
Outline: (§2)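 Displacement of radioligand ([3H]glutamate, [3H]glycine or [3H]CGP 39653) from rat cortex synaptosomal membranes. IC50 values are means of at least two experiments, each run in triplicate.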

[2] = biological target: T1, Glutamate NMDA receptor (Rattus norvegicus); experiment: (§3) Inhibition of NMDA receptor binding affinity in rat brain synaptosomal membrane using [3H]glycine as radioligand; type: cell membranes; conditions: concentration not given here; outline: as §2
[3] = biological target: T1, Glutamate NMDA receptor (Rattus norvegicus); experiment: (§4) Inhibition of NMDA receptor binding affinity in rat brain synaptosomal membrane using [3H]glutamate as radioligand; type: cell membranes; conditions: concentration not given here; outline: as §2
Mus musculus [4] = experiment: Maximal electroshock (MES) results in mice by iv administration of 1 mg/kg expressed as number of animals ataxia by total 5 animals tested after 1 hr was reported; type: functional
Outline: (§5)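 Adult male CF-1 mice (18–24 g) dosed iv, mg/kg. At 15 min, 1 h and 2 h after dosing, a 60 Hz sinusoidal current (50 mA base to peak, 0.2 s) is applied through corneal electrodes smeared with electrolyte jelly. Protection means no tonic hindlimb extension. Ataxia is scored by inverted screen. Data are expressed as animals affected per animals tested, 5 per group.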

Mus musculus [5] = experiment: Maximal electroshock (MES) results in mice by iv administration of 1 mg/kg expressed as number of animals ataxia by total 5 animals tested after 2 hr was reported; type: functional; outline: as §5
Mus musculus [6] = experiment: Maximal electroshock (MES) results in mice by iv administration of 1 mg/kg expressed as number of animals protected by total 5 animals tested after 15 min was reported; type: functional; outline: as §5
Mus musculus [7] = experiment: Maximal electroshock (MES) results in mice by iv administration of 0.3 mg/kg expressed as number of animals ataxia by total 5 animals tested after 2 hr was reported; type: functional; outline: as §5
Mus musculus [8] = experiment: Maximal electroshock (MES) results in mice by iv administration of 0.3 mg/kg expressed as number of animals protected by total 5 animals tested after 15 min was reported; type: functional; outline: as §5
Mus musculus [9] = experiment: Maximal electroshock (MES) results in mice by iv administration of 0.3 mg/kg expressed as number of animals ataxia by total 5 animals tested after 15 min was reported; type: functional; outline: as §5
Mus musculus [10] = experiment: Maximal electroshock (MES) results in mice by iv administration of 0.3 mg/kg expressed as number of animals protected by total 5 animals tested after 2 hr was reported; type: functional; outline: as §5
Mus musculus [11] = experiment: Maximal electroshock (MES) results in mice by iv administration of 1 mg/kg expressed as number of animals ataxia by total 5 animals tested after 15 min was reported; type: functional; outline: as §5
Glutamate NMDA receptor [12] = experiment: as §4; type: cell membranes; outline: as §2
Mus musculus [13] = experiment: Maximal electroshock (MES) results in mice by iv administration of 0.3 mg/kg expressed as number of animals ataxia by number of animals tested after 1 hr was reported; type: functional; outline: as §5
Mus musculus [14] = experiment: Maximal electroshock (MES) results in mice by iv administration of 1 mg/kg expressed as number of animals protected by total 5 animals tested after 1 hr was reported; type: functional; outline: as §5
Mus musculus [15] = experiment: Maximal electroshock (MES) results in mice by iv administration of 1 mg/kg expressed as number of animals protected by total 5 animals tested after 2 hr was reported; type: functional; outline: as §5
Mus musculus [16] = experiment: Maximal electroshock (MES) results in mice by iv administration of 0.3 mg/kg expressed as number of animals protected by total 5 animals tested after 1 hr was reported; type: functional; outline: as §5
Glutamate NMDA receptor [17] = experiment: as §1; type: cell membranes; outline: as §2
Glutamate NMDA receptor [18] = experiment: Inhibition of NMDA receptor binding affinity in rat brain synaptosomal membrane was determined by [3H]-CGP- 39653 as radioligand; type: cell membranes
Outline: (§6)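 Displacement of the named radioligand from rat cortex synaptosomal membranes, following previously reported procedures. IC50 values are means of at least two experiments, each run in triplicate.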

[19] = Therapeutic index(TI) expressed as ratio of ataxia ED50 to the MES ED50 was determined; conditions: read-out: TI
Glutamate NMDA receptor [20] = experiment: Inhibition of NMDA receptor binding affinity in rat brain synaptosomal membrane by using [3H]glycine as radioligand; type: cell membranes; outline: as §6
Glutamate NMDA receptor [21] = experiment: Inhibition of receptor binding affinity in […] measured using LDH release
Outline: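 Neuronal cell-culture excitotoxicity assay. Cell death is induced by a 5 min application of 100 μM NMDA and read out as lactate dehydrogenase release. The value is the compound concentration needed to prevent cell death.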

Mus musculus [22] = organism: Mus musculus; experiment: Potent oral activity in MES mice.; type: functional
Mus musculus [23] = experiment: Maximal electroshock results in mice by iv administration of 3 mg/kg expressed as 50% effective dose; type: functional
Glutamate NMDA receptor [24] = experiment: as §3; type: cell membranes; outline: as §2

inhibition [1]: 100%
inhibition [2]: 81%
inhibition [3]: 90%
Structure (SMILES): N[C@H](Cc1cccc(-c2ccccc2)c1)C(=O)O

pIC50 (Glutamate NMDA receptor [21]): 7.30
pIC50 (Glutamate NMDA receptor [12]): 7.82
pIC50 (Glutamate NMDA receptor [17]): 8.22
pIC50 (Glutamate NMDA receptor [24]): 4.18
Structure (SMILES): N[C@@H](Cc1cc(CP(=O)(O)O)cc(-c2cccc3ccccc23)c1)C(=O)O
ED50 (Mus musculus [22]): 5 mg/kg
selectivity ratio [19]: 2.28
ED50 (Mus musculus [23]): 0.53 mg/kg

Further lines, the compound ahead of its results:

Structure (SMILES): N[C@@H](Cc1cccc(-c2ccccc2)c1)C(=O)O
inhibition [1]: 52%
inhibition [2]: 52%
inhibition [3]: 58%

Structure (SMILES): N[C@@H](Cc1cc(CP(=O)(O)O)cc(-c2ccc3ccccc3c2)c1)C(=O)O
Ataxia (Mus musculus [4]): 1
Ataxia (Mus musculus [5]): 0
Protected (Mus musculus [6]): 1
Ataxia (Mus musculus [7]): 0
Protected (Mus musculus [8]): 1
Ataxia (Mus musculus [9]): 0
Protected (Mus musculus [10]): 2
Ataxia (Mus musculus [11]): 0
pIC50 (Glutamate NMDA receptor [12]): 7.85
Ataxia (Mus musculus [13]): 0
Protected (Mus musculus [14]): 5
Protected (Mus musculus [15]): 5
Protected (Mus musculus [16]): 0
pIC50 (Glutamate NMDA receptor [17]): 7.92

Structure (SMILES): O=C(O)C1CN(CCCP(=O)(O)O)CCN1 (stereo unspecified)
pIC50 (Glutamate NMDA receptor [18]): 6.83
selectivity ratio [19]: 2.21
pIC50 (Glutamate NMDA receptor [20]): < 3.70
pIC50 (Glutamate NMDA receptor [12]): 6.08
